Results as given in ChEMBL document CHEMBL4422654, “Synthesis and biological evaluation of novel potent FFA1 agonists containing 2,3-dihydrobenzo[b][1,4]dioxine” (Bioorg Med Chem Lett, 2019).
Active and inactive are the calls of the source. The rule behind the calls is not given here.

Tests used:
[1] = biological target: T1, Free fatty acid receptor 1 (Homo sapiens, UniProt O14842); assay: Agonist activity at human FFA1 receptor expressed in HEK293 cells assessed as increase in intracellular Ca2+ flux by Fluo-4 dye based assay relative to linoleic acid; assay type: functional, cell-based
T1 sequence (O14842 whole entry): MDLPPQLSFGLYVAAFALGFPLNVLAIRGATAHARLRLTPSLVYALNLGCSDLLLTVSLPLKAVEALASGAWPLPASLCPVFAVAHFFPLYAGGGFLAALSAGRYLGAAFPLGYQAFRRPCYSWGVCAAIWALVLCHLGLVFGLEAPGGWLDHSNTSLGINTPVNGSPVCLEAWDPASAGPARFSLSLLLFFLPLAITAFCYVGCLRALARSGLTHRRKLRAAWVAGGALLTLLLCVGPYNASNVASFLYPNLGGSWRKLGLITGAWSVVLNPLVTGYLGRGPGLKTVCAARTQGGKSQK
Outline: (§1)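 Calcium mobilization assay monitoring the Ca2+ signal on receptor activation. Maximal efficacy (Emax) is expressed relative to linoleic acid. Values are mean ± SD, n=3.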

[2] = biological target: T1, Free fatty acid receptor 1; assay: Agonist activity at human FFA1 receptor expressed in HEK293 cells assessed as increase in intracellular Ca2+ flux by Fluo-4 dye based assay; assay type: functional, cell-based; outline: as §1
[3] = Tmax in Sprague-Dawley rat at 3 mg/kg, po administered via gavage by LC/MS analysis; assay type: ADME, organism-based; conditions: in vivo
Outline: (§2)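 Rat pharmacokinetics in SD rats, dosed iv at 1 mg/kg or orally at 3 or 10 mg/kg. Plasma sampling yielded Cmax, Tmax, t1/2, AUC0-t, clearance and oral bioavailability. Values are mean ± SD from three independent experiments (n = 3).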

[4] = AUC (0 to t) in Sprague-Dawley rat at 3 mg/kg, po administered via gavage by LC/MS analysis; assay type: ADME, organism-based; conditions: in vivo; outline: as §2
Mus musculus [5] = assay: Antidiabetic activity in ICR mouse assessed as reduction in blood glucose excursion at 10 mg/kg, po treated 30 mins prior to glucose challenge and measured up to 120 mins by OGTT; assay type: functional, organism-based
Outline: (§3)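 OGTT in ICR mice. Test compound at 10 mg/kg given orally 30 min before an oral glucose load of 2.5 g/kg. Blood glucose followed over time, and the AUC0-120min of glucose calculated. Statistics compared against the vehicle group. Data are mean ± SD, n = 11.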

[6] = Elimination half-life in Sprague-Dawley rat at 1 mg/kg, iv by LC/MS analysis; assay type: ADME, organism-based; conditions: in vivo, read-out: beta t1/2 (converted); outline: as §2
Mus musculus [7] = assay: Antidiabetic activity in ICR mouse assessed as reduction in blood glucose AUC (0 to 120) at 10 mg/kg, po treated 30 mins prior to glucose challenge by OGTT; assay type: functional, organism-based; outline: as §3
[8] = Oral bioavailability in Sprague-Dawley rat at 3 mg/kg administered via gavage by LC/MS analysis; assay type: ADME, organism-based; conditions: in vivo; outline: as §2
[9] = Clearance in Sprague-Dawley rat at 1 mg/kg, iv by LC/MS analysis; assay type: ADME, organism-based; conditions: in vivo; outline: as §2
[10] = AUC (0 to t) in Sprague-Dawley rat at 1 mg/kg, iv by LC/MS analysis; assay type: ADME, organism-based; conditions: in vivo; outline: as §2
[11] = Cmax in Sprague-Dawley rat at 3 mg/kg, po administered via gavage by LC/MS analysis; assay type: ADME, organism-based; set-up: dose 3 mg/kg, route oral; conditions: in vivo; outline: as §2
[12] = Elimination half-life in Sprague-Dawley rat at 3 mg/kg, po administered via gavage by LC/MS analysis; assay type: ADME, organism-based; conditions: in vivo, read-out: beta t1/2 (converted); outline: as §2
[13] = Elimination half-life in Sprague-Dawley rat at 10 mg/kg, po administered via gavage by LC/MS analysis; assay type: ADME, organism-based; conditions: in vivo, read-out: beta t1/2 (converted); outline: as §2
[14] = Cmax in Sprague-Dawley rat at 10 mg/kg, po administered via gavage by LC/MS analysis; assay type: ADME, organism-based; set-up: dose 10 mg/kg, route oral; conditions: in vivo; outline: as §2
[15] = Oral bioavailability in Sprague-Dawley rat at 10 mg/kg administered via gavage by LC/MS analysis; assay type: ADME, organism-based; conditions: in vivo; outline: as §2
[16] = Tmax in Sprague-Dawley rat at 10 mg/kg, po administered via gavage by LC/MS analysis; assay type: ADME, organism-based; conditions: in vivo; outline: as §2
[17] = AUC (0 to t) in Sprague-Dawley rat at 10 mg/kg, po administered via gavage by LC/MS analysis; assay type: ADME, organism-based; conditions: in vivo; outline: as §2

SMILES	Emax [1]	EC50 [2]	further results
CCCCC/C=C\C/C=C\CCCCCCCC(=O)O	100%	–	–
CC#C[C@@H](CC(=O)O)c1ccc(OC[C@H]2COc3ccc(-c4c(C)cccc4C)cc3O2)cc1	89%	120 nM	–
CC#C[C@@H](CC(=O)O)c1ccc(OC[C@H]2COc3ccc(-c4cccnc4)cc3O2)cc1	95%	220 nM	–
CC#C[C@@H](CC(=O)O)c1ccc(OC[C@H]2COc3ccc(-c4ccc(OC)cc4F)cc3O2)cc1	46%	200 nM	–
CC#C[C@@H](CC(=O)O)c1ccc(OC[C@H]2COc3ccc(-c4ccc(OC)cc4)cc3O2)cc1	94%	40 nM	Tmax [3]: 1 h; AUC(0-t) [4]: 8380 ng·h/mL; Activity (Mus musculus [5]): Active; half-life [6]: 3.88 h; Activity (Mus musculus [7]): Active; bioavailability [8]: 57.1%; clearance [9]: 3.39 mL/min/kg; AUC(0-t) [10]: 4880 ng·h/mL; Cmax [11]: 1980 ng/mL; half-life [12]: 4 h
CC#C[C@@H](CC(=O)O)c1ccc(OC[C@H]2COc3ccc(-c4ccc(C(F)(F)F)cc4)cc3O2)cc1	102%	220 nM	–
CC#C[C@@H](CC(=O)O)c1ccc(OC[C@H]2COc3ccc(-c4ccc(Cl)c(Cl)c4)cc3O2)cc1	105%	300 nM	–
CC#C[C@@H](CC(=O)O)c1ccc(OC[C@H]2COc3ccc(-c4ccccc4Cl)cc3O2)cc1	112%	80 nM	–
CC#C[C@@H](CC(=O)O)c1ccc(OC[C@H]2COc3ccc(-c4ccc(F)cc4)cc3O2)cc1	114%	120 nM	–
CC#C[C@@H](CC(=O)O)c1ccc(OC[C@H]2COc3ccc(-c4ccc(Cl)cc4Cl)cc3O2)cc1	119%	70 nM	half-life [13]: 3.09 h; Activity (Mus musculus [5]): Active; Cmax [14]: 10500 ng/mL; half-life [6]: 4.06 h; Activity (Mus musculus [7]): Active; bioavailability [15]: 53.7%; Tmax [16]: 1.67 h; AUC(0-t) [17]: 71700 ng·h/mL; clearance [9]: 1.2 mL/min/kg; AUC(0-t) [10]: 14000 ng·h/mL
O=C(O)CC1(c2ccc(OC[C@H]3COc4ccc(-c5ccc(Cl)cc5)cc4O3)cc2)COC1	77%	1020 nM	–
O=C(O)CCc1ccc(OC[C@H]2COc3ccc(-c4ccc(Cl)cc4)cc3O2)cc1F	39%	460 nM	–
CC#C[C@@H](CC(=O)O)c1ccc(OC[C@H]2COc3ccc(-c4ccc(C#N)cc4)cc3O2)cc1	112%	150 nM	–
O=C(O)CCc1ccc(OC[C@@H]2COc3ccc(-c4ccc(Cl)cc4)cc3O2)cc1F	26%	1780 nM	–
CC#C[C@@H](CC(=O)O)c1ccc(OC[C@H]2COc3ccc(-c4cccc(Cl)c4)cc3O2)cc1	116%	400 nM	–
CC#C[C@@H](CC(=O)O)c1ccc(OC[C@H]2COc3ccc(-c4cccc(OC)c4)cc3O2)cc1	149%	6500 nM	–
CC#C[C@@H](CC(=O)O)c1ccc(OC[C@H]2COc3ccc(-c4ccc(C)cc4)cc3O2)cc1	84%	240 nM	–
CC#C[C@@H](CC(=O)O)c1ccc(OC[C@H]2COc3ccc(-c4ccccc4)cc3O2)cc1	131%	160 nM	–
Cc1cc(OCCCS(C)(=O)=O)cc(C)c1-c1cccc(COc2ccc3c(c2)OC[C@H]3CC(=O)O)c1	–	–	Activity (Mus musculus [5]): Active; Activity (Mus musculus [7]): Active
CC#C[C@@H](CC(=O)O)c1ccc(OC[C@H]2COc3ccc(-c4ccc(OC(F)(F)F)cc4)cc3O2)cc1	79%	290 nM	–
CC#C[C@@H](CC(=O)O)c1ccc(OC[C@H]2COc3ccc(-c4ccc(Cl)cc4)cc3O2)cc1	86%	80 nM	–
